Experimental data: ChEMBL document CHEMBL1124294, “Nonsteroidal antiandrogens. Synthesis and structure-activity relationships of 3-substituted derivatives of 2-hydroxypropionanilides” (1988)
The source made the active and inactive calls. No cut-off for these calls is given here.

Tests used:
Rattus norvegicus [1] = species: Rattus norvegicus; assay: Effective dose required to inhibit 50 percent of androgen hormone activity in intact rat; assay type: functional
In short: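 Rats dosed with vehicle 0.5% polysorbate. Killed 24 h after the last dose; seminal vesicles dissected, blotted and weighed. Percent inhibition uses a cumulative castrate control group as the 100% effect. ED50 taken from dose-response curves.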

Rattus norvegicus [2] = species: Rattus norvegicus; assay: Agonist activity indicated by a statistically significant increase in ventral prostate gland weight compared, to control animals; NA means no statistically significant increase in ventral prostate weight compared to controls.; assay type: functional, organism-based
In short: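 Male rats castrated at 24 days of age, groups of five. Killed 24 h after the final dose. Seminal vesicles and ventral prostate dissected, cleaned and weighed. Value is ventral prostate weight in mg, compared with castrated vehicle controls for statistical significance.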

Rattus norvegicus [3] = assay: Percent inhibition of androgen hormone activity in rat at 50 mg/kg; assay type: functional
In short: (§1)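 Rats dosed with vehicle 0.5% polysorbate. Killed 24 h after the last dose; seminal vesicles dissected, blotted and weighed. […] Percent inhibition uses a cumulative castrate control group as the 100% effect. ED50 taken from dose-response curves.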

Rattus norvegicus [4] = assay: Percent inhibition of androgen hormone in rat at 25 mg/kg; assay type: functional; in short: as §1
Rattus norvegicus [5] = assay: Percent inhibition of androgen hormone in rat at 50 mg/kg; assay type: functional; in short: as §1
Rattus norvegicus [6] = assay: Effect of compound on LH level on 14-day dosing in intact rats 25 mg/kg; assay type: functional
Rattus norvegicus [7] = assay: Effect of compound on testosterone hormone level on 14-day dosing in intact rats at 25 mg/kg.; assay type: functional
Rattus norvegicus [8] = assay: Effect of compound on LH level on 14-day dosing in intact rats; No statistically significant difference from control; assay type: functional, organism-based
Rattus norvegicus [9] = assay: Effect of compound on testosterone hormone level on 14-day dosing in intact rats; No statistically significant difference from controls; assay type: functional, organism-based
Rattus norvegicus [10] = assay: Effect of compound on LH level on 14-day dosing in intact rats; assay type: functional
Rattus norvegicus [11] = assay: Effect of compound on testosterone hormone level on 14-day dosing in intact rats; assay type: functional

CC(O)(CSc1ccc(F)cc1)C(=O)Nc1ccc(C#N)c(C(F)(F)F)c1 (centres undefined)
ED50 (Rattus norvegicus [1]): 0.5 mg/kg
Weight (Rattus norvegicus [2]): Not significant

CC(O)(CSc1ccccc1)C(=O)Nc1ccc([N+](=O)[O-])cc1 (centres undefined)
inhibition in vivo at 50 mg/kg (Rattus norvegicus [3]): 11%

CC(O)(CSc1ccccc1)C(=O)Nc1ccc(Cl)c(Cl)c1 (centres undefined)
inhibition in vivo at 25 mg/kg (Rattus norvegicus [4]): 44%

CC(O)(CS(=O)(=O)c1ccc(F)cc1)C(=O)Nc1ccc([N+](=O)[O-])c(C(F)(F)F)c1 (centres undefined)
ED50 (Rattus norvegicus [1]): 0.4 mg/kg

CC(O)(CSc1ccccc1)C(=O)Nc1ccc(Cl)c([N+](=O)[O-])c1 (centres undefined)
inhibition in vivo at 50 mg/kg (Rattus norvegicus [5]): 36%
Weight (Rattus norvegicus [2]): Not significant

CC(O)(CS(=O)(=O)c1ccc(F)cc1)C(=O)Nc1ccc(C#N)c(C(F)(F)F)c1 (centres undefined) [BICALUTAMIDE]
ED50 (Rattus norvegicus [1]): 0.5 mg/kg
LH (Rattus norvegicus [6]): 1.04 ng/mL
Testosterone (Rattus norvegicus [7]): 3.97 ng/mL
Weight (Rattus norvegicus [2]): inactive
LH (Rattus norvegicus [8]): inactive
Testosterone (Rattus norvegicus [9]): inactive

CC(C)C(=O)Nc1ccc([N+](=O)[O-])c(C(F)(F)F)c1 [FLUTAMIDE]
ED50 (Rattus norvegicus [1]): 2 mg/kg
LH (Rattus norvegicus [6]): 9 ng/mL
Testosterone (Rattus norvegicus [7]): 7.61 ng/mL
LH (Rattus norvegicus [10]): <0.01 ng/mL
Testosterone (Rattus norvegicus [11]): <0.01 ng/mL
Weight (Rattus norvegicus [2]): inactive
